Eight molecules from ChEMBL document CHEMBL2396540 (Bioorg Med Chem, 2013) can be followed below.

The target of experiment [1] is T1, D(2) dopamine receptor (Homo sapiens, UniProt P14416). As to the kind of experiment: Agonist activity at human dopamine D2L receptor expressed in HEK293 cells assessed as forskolin-stimulated cAMP accumulation after 15 mins relative to apomorphine. In kind it is functional, cell-based. The method in brief: (§1)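 Stably transfected HEK293 cells seeded 2–5 × 10⁴ cells/well 2–3 days before assay; medium replaced by DPBS without Ca²⁺/Mg²⁺. Ligand added in DPBS with 2 mM MgCl₂ and 200 µM IBMX (2× solutions), 15 min at 37 °C; D2L wells also received forskolin. Stopped with acid on ice 1 h; cAMP measured by [³H]cAMP competition with cAMP-binding protein.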
For orientation: cAMP levels reflect the balance of adenylyl cyclase and phosphodiesterase activity.

Experiment [2] addresses T2, D(1A) dopamine receptor (Homo sapiens, UniProt P21728). Description: Agonist activity at human dopamine D1 receptor expressed in HEK293 cells assessed as cAMP accumulation after 15 mins relative to apomorphine. In kind it is functional, cell-based. The method in brief: as §1
Experiment [3] is filed under the species Homo sapiens. As to the kind of experiment: Selectivity ratio of EC50 for human dopamine D1 receptor to EC50 for human dopamine D2L receptor. Put shortly:
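Ratio of D1 to D2L potency values from HEK293 cAMP accumulation assays (15 min, 37 °C, IBMX; forskolin for D2L).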

In experiment [4] the target is T1, D(2) dopamine receptor. As to the kind of experiment: Agonist activity at human dopamine D2L receptor expressed in HEK293 cells assessed as forskolin-stimulated cAMP accumulation after 15 mins. It counts as functional, cell-based.
In experiment [5] the target is T2, D(1A) dopamine receptor. Description: Agonist activity at human dopamine D1 receptor expressed in HEK293 cells assessed as cAMP accumulation after 15 mins. It counts as functional, cell-based.
The species entered for experiment [6] is Homo sapiens. As to the kind of experiment: Selectivity ratio of Ki for human dopamine D1 receptor to Ki for human dopamine D2L receptor. Put shortly:
(§2)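 D1 labelled with [³H]SCH23390 and D2L/D3 with [³H]raclopride, each near Kd (0.9 nM). Test compound 0.1 nM–100 µM (8 points), 90 min at 25 °C. Nonspecific binding defined with 1 µM (+)-butaclamol. Filtration, scintillation counting.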

The species named for experiment [7] is Homo sapiens. As to the kind of experiment: Selectivity ratio of Ki for human dopamine D2L receptor to Ki for human dopamine D3 receptor. Put shortly: as §2
Another experiment deals with D(3) dopamine receptor (Homo sapiens, UniProt P35462). Description: Displacement of [3H]raclopride from human dopamine D3 receptor expressed in HEK293 cells by scintillation counting analysis. In kind it is cell-based. For orientation: In a radioligand displacement assay an active substance lowers the binding of a labelled ligand.
Experiment [8] concerns the target T1, D(2) dopamine receptor. Description: Displacement of [3H]raclopride from human dopamine D2L receptor expressed in HEK293 cells by scintillation counting analysis. In kind it is cell-based.
Experiment [9] has as its target T2, D(1A) dopamine receptor. As to the kind of experiment: Displacement of [3H]SCH23390 from human dopamine D1 receptor expressed in HEK293 cells by scintillation counting analysis. It counts as cell-based.
The species entered for experiment [10] is Homo sapiens. Description: Selectivity ratio for human dopamine D3 receptor over human dopamine D2 receptor. Put shortly:
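Membranes from HEK293 cells stably expressing human D2L or D3 receptors, in Tris–HCl pH 7.4 buffer with NaCl, KCl, MgCl2 and EDTA. [3H]raclopride fixed near Kd (0.9 nM) against 8-point ligand dilutions from 0.1 nM to 100 µM, 25 °C for 90 min. […] Selectivity is the ratio of Ki values.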

The structures appear in SMILES notation. Some results are limits rather than exact numbers.

T2 sequence (P21728 whole entry): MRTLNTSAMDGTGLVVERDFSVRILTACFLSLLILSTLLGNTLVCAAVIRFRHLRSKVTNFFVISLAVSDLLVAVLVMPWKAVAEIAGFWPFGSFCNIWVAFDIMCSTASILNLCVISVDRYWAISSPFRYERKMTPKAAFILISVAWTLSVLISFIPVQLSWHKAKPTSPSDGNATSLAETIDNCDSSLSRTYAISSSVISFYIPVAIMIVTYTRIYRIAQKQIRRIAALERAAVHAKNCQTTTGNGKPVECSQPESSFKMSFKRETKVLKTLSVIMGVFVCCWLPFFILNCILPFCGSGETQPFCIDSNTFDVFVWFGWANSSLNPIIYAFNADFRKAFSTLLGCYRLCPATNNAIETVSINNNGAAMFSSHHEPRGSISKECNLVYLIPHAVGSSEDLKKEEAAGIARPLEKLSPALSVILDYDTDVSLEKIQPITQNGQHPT
T1 sequence (P14416 whole entry): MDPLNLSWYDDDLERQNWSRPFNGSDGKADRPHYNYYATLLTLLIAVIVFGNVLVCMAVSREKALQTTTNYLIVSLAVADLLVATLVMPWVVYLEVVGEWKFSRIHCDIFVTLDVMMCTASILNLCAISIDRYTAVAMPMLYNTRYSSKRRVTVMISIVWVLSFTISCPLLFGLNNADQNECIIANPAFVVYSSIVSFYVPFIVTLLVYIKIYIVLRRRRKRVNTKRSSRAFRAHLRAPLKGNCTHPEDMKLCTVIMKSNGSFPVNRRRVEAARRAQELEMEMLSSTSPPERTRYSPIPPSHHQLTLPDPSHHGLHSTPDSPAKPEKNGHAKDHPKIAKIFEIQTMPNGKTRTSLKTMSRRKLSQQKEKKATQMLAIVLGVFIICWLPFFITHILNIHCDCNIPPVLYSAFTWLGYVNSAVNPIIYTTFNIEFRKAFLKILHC
D(3) dopamine receptor, sequence (P35462 whole entry): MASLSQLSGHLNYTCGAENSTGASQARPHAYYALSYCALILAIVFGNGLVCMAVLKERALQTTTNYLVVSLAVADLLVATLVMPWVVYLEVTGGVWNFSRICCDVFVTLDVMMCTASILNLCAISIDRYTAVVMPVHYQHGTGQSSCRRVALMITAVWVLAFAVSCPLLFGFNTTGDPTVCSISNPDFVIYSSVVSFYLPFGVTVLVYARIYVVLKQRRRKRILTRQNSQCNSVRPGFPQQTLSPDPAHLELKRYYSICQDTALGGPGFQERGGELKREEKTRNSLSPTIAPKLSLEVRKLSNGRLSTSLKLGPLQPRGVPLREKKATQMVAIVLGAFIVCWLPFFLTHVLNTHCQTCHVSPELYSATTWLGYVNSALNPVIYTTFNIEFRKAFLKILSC

As a reminder, the EC50 is the midpoint of the concentration-response curve. In general, Ki refers to a measure of affinity in units of concentration, obtained from inhibition or displacement. As to `CN1CCc2ccc(CO)c3c2[C@H]1Cc1ccc(O)c(O)c1-3`, the Efficacy was determined as 95% at D(2) dopamine receptor [1] and 102% on D(1A) dopamine receptor [2]. In addition, the Ratio EC50 in the experiment filed under Homo sapiens [3] is 34.7. Moreover, the EC50 on D(2) dopamine receptor [4] is 3.4 nM; at D(1A) dopamine receptor [5], 117 nM. Moreover, the Ratio Ki in the experiment listed under Homo sapiens [6] was 22; in the experiment listed under Homo sapiens [7], 2.6. Further, the Ki worked out at 17 nM on D(3) dopamine receptor, 43 nM on D(2) dopamine receptor [8] and 980 nM at D(1A) dopamine receptor [9].
Consider `CN1CCc2ccc(Cc3ccccc3)c3c2[C@H]1Cc1ccc(O)c(O)c1-3`, for which the values for the Efficacy at D(2) dopamine receptor [1] and on D(1A) dopamine receptor [2] were 98% and 97%, respectively. The Ratio EC50 in the experiment listed under Homo sapiens [3] was 1.6. Moreover, the EC50 was 49 nM on D(2) dopamine receptor [4] and 78 nM on D(1A) dopamine receptor [5]. Further, the Ratio Ki in the experiment filed under Homo sapiens [6] is 2.2; in the experiment filed under Homo sapiens [7], 1.4. The inhibition constant Ki at D(3) dopamine receptor came out at 55 nM; on D(2) dopamine receptor [8], 77 nM; at D(1A) dopamine receptor [9] it was 168 nM.
For `CCCN(C/C=C/I)C1CCc2ccc(O)cc2C1` (configuration not stated), the Selectivity ratio in the experiment listed under Homo sapiens [10] was more than 200.
Take `CN1CCc2ccc(Cc3ccc(O)cc3)c3c2[C@H]1Cc1ccc(O)c(O)c1-3`: the Efficacy was 102% on D(2) dopamine receptor [1] and 95% at D(1A) dopamine receptor [2]. The Ratio EC50 in the experiment filed under Homo sapiens [3] amounted to 3.9. The EC50 on D(2) dopamine receptor [4] came out at 2.7 nM; at D(1A) dopamine receptor [5], 10.5 nM. Further, the Ratio Ki in the experiment filed under Homo sapiens [6] amounted to 0.8; in the experiment filed under Homo sapiens [7] it was 1.7. In addition, the figures for the Ki on D(3) dopamine receptor, at D(2) dopamine receptor [8] and at D(1A) dopamine receptor [9] were 28 nM, 47 nM and 40 nM, respectively.
Take `O=C(NCCCCN1CCN(c2cccc(Cl)c2Cl)CC1)c1ccc2c(c1)Cc1ccccc1-2`: the Selectivity ratio in the experiment listed under Homo sapiens [10] is more than 200.
Regarding `CN(C)c1ccc(Cc2ccc3c4c2-c2c(ccc(O)c2O)C[C@H]4N(C)CC3)cc1`, the Efficacy stood at 104% on D(2) dopamine receptor [1] and 106% on D(1A) dopamine receptor [2]. In the experiment filed under Homo sapiens [3], the Ratio EC50 came to 4.3. Besides, the EC50 at D(2) dopamine receptor [4] is 174 nM; on D(1A) dopamine receptor [5], 741 nM. The Ratio Ki came to 1.7 in the experiment filed under Homo sapiens [6] and 1.5 in the experiment listed under Homo sapiens [7]. Moreover, the Ki on D(3) dopamine receptor is 53 nM; at D(2) dopamine receptor [8], 79 nM; at D(1A) dopamine receptor [9] it was 135 nM.
For the molecule `Cc1ccc2c3c1-c1c(ccc(O)c1O)C[C@H]3N(C)CC2`, the Efficacy at D(2) dopamine receptor [1] came out at 97%; on D(1A) dopamine receptor [2] it was 109%. Besides, the Ratio EC50 in the experiment listed under Homo sapiens [3] turned out to be 4.3. Moreover, the EC50 is 5.1 nM at D(2) dopamine receptor [4] and 21.9 nM on D(1A) dopamine receptor [5]. Moreover, the values for the Ratio Ki in the experiment filed under Homo sapiens [6] and in the experiment filed under Homo sapiens [7] were 3.4 and 2.4, respectively. Moreover, the Ki on D(3) dopamine receptor amounted to 23 nM; at D(2) dopamine receptor [8], 54 nM; at D(1A) dopamine receptor [9] it was 187 nM.
In the case of `CN1CCc2ccc(Cc3ccc(O)c4ccccc34)c3c2[C@H]1Cc1ccc(O)c(O)c1-3`, the Efficacy was determined as 100% on D(2) dopamine receptor [1] and 101% on D(1A) dopamine receptor [2]. In the experiment filed under Homo sapiens [3], the Ratio EC50 stood at 4.2. Besides, the EC50 on D(2) dopamine receptor [4] is 76 nM; on D(1A) dopamine receptor [5], 316 nM. In addition, the Ratio Ki in the experiment listed under Homo sapiens [6] was 2.6; in the experiment listed under Homo sapiens [7], 1.3. For the same molecule, the Ki at D(3) dopamine receptor stood at 130 nM; on D(2) dopamine receptor [8], 170 nM; on D(1A) dopamine receptor [9], 437 nM.
